Bioassay records deposited in PubChem BioAssay by several laboratories.
Hits are enriched below; roughly 6% of the tested compounds scored in any of these assays.
EphB4 antag: antagonists of human EphB4-ephrin-B2 interaction | P54760 | EphB4 LBD / TNYL-RAW-Alexa532 peptide, fluorescence polarization | inhibition, % at 7 µM | 97,000 tested, 0.15% active | AID 720;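 active = inhibition above the screen-wide mean inhibition plus 3 SD, cut at about 15% in these data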;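 note: 0% = DMSO wells and 100% = excess unlabeled TNYL-RAW peptide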
Target sequence (P54760 whole entry, looked up, the tested form may be a part): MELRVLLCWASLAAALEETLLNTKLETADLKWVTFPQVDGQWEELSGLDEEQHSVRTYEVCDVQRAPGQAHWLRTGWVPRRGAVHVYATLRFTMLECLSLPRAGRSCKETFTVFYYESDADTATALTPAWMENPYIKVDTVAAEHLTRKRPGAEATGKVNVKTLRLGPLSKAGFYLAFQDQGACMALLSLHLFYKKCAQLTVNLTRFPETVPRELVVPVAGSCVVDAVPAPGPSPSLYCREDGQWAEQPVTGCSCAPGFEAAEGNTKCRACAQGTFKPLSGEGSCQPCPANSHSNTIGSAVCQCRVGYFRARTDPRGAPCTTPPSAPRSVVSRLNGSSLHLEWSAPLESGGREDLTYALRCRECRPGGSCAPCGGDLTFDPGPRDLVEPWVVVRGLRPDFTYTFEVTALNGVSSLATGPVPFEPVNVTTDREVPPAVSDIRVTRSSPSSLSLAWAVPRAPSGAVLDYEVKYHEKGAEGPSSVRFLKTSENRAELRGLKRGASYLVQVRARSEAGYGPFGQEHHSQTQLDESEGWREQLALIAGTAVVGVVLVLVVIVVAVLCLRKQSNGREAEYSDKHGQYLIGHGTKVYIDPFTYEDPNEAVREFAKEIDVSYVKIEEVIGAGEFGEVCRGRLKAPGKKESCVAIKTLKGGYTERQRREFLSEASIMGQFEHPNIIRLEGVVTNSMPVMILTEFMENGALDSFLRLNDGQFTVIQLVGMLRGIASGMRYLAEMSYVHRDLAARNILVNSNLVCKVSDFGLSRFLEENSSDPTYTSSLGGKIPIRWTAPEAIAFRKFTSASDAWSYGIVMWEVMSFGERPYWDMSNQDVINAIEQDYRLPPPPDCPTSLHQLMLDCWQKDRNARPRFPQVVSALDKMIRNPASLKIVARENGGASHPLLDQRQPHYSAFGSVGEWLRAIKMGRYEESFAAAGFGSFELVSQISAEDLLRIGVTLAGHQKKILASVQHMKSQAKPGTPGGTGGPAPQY
PostGolgi yeast: growth inhibition of a yeast mutant, post-Golgi transport screen; post-Golgi transport phenotypic cell assay; inhibition, % at 10 µM; 98,000 tested, 0.9% active; AID 739;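 note: yeast cells grown in 1536-well plates; yeast grown about 18 h at 30C before absorbance read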
Ecoli WT expand: growth inhibitors of E. coli BW25113 wild type; OD600 absorbance; growth inhibition, % at 100 µM; 98,000 tested, 0.15% active; AID 710;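 active = growth inhibition above about 50% at one test dose, limit read from the data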;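 note: growth measured after 20 h incubation at 37 °C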
tolC growth inh: blocks growth of E. coli BW25113 tolC mutant; OD615; growth inhibition, % at 10 µM (by protocol); 65,000 tested, 2.2% active;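 active = growth inhibition at or above a cutoff equal to the mean over every tested compound plus 3 SD, cut at about 60% in these data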;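 note: growth measured after 20 h incubation at 37 °C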
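Assay system: tolC-deleted E. coli BW25113. Medium: kanamycin-containing LB broth (50 µg/mL). Dosing: 10 µM final, single dose. Timing: bacterial growth with compound for 20 h at 37 °C. Detection: A615 absorbance measurement. Read-out basis: growth inhibition in percent.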
PostGolgi ctrl: inhibits growth of the yeast control strain; efflux-deficient yeast background strain, growth absorbance A615, 16 h; inhibition, % at 10 µM; 98,000 tested, 5% active; AID 738
Active calls of the source: *; · = no result given; [ ] = remark or other dose. Cut-off read from the data, not from the text of the source, unless noted: active = inhibition above about 30%; inactive = the rest.

SMILES	EphB4 antag	PostGolgi yeast	Ecoli WT expand	tolC growth inh	PostGolgi ctrl
Cc1cccc(C)c1NC(=O)CSc1nnc(CCCCCNC(=O)OC(C)(C)C)o1	-1	12	-4	8	6
Cc1ccc2c(c1)[nH]c1c(N3CCN(Cc4ccccc4)CC3)ncnc12	4	0	-7	100*	14
C=CCOc1nc(-c2ccncc2)nc2ccccc12	-3	17	-4	3	48*
c1ccc(SCCOCCn2cncn2)cc1	1	-4	6	-20	3
O/N=C/c1cc(Br)ccc1OCc1ccc(F)cc1	8	·	·	·	·
Cc1nnc(Sc2nc(Sc3nnc(C)s3)nc(N3CCN(C)CC3)n2)s1	·	·	·	-11	·
Cc1sc(CO)c(Sc2ccccc2)c1C(=O)O	3	1	2	-30	34*
CCOc1ccccc1NC(=O)C(=O)NCC1CCCN1CC (centres undefined)	-11	-6	6	·	11
C=CCOC(=O)C(C#N)c1nc2ccccc2nc1N1CCN(Cc2ccccc2)CC1 (centres undefined)	·	-6	-8	100*	8
CCn1c(SCC(=O)N2CCCc3ccccc32)nc2ccccc2c1=O	1	-1	-8	40	40*
Cc1ccc2nc(NC(=O)CN(C)S(=O)(=O)c3ccc(Br)s3)sc2c1	0	21	-10	81*	35*
CCOC(=O)c1[nH]c(C)c(C(=O)C(C)C)c1C	-6	-4	0	·	2
CN(C)c1ccc(/C=N/NC(=O)CN(c2cccc(Cl)c2)S(C)(=O)=O)cc1Br	-3	22	-14	·	-4
COc1ccc2cc3cc(C(=O)NCCc4ccc(OC)c(OC)c4)oc3nc2c1	2	7	-4	-7	27
CCCCn1c(CN(Cc2ccccc2)Cc2ccccc2)nc2c1c(=O)n(C)c(=O)n2C	-7	·	·	44	·
Cc1ccc(OCCN2CCN(C(=O)CCC(=O)Nc3nnc(C(C)C)s3)CC2)cc1	-3	-3	6	13	40*
O=C(c1ccccc1)N1CCN(C(=O)C23CC4CC(CC(C4)C2)C3)CC1	-1	-7	1	-1	1
O=C(c1cccc(F)c1)N1CCN=C1SCc1cccnc1	-2	-4	-7	-26	3
COc1cccc(/C=N/Nc2nc(Nc3ccccc3)nc(-n3nc(C)cc3C)n2)c1O	0	0	-9	·	58*
Cc1cc(C(=O)CSc2nnc(Nc3ccccc3F)s2)c(C)n1CC1CCCO1 (centres undefined)	15*	3	-6	19	9
Cc1nn(-c2nc3ccccc3n2Cc2ccccc2)c2c1C(=O)CC(C)(C)C2	3	-11	-17	91*	26
CCOc1ccccc1-c1cc(C(=O)N/N=C/c2ccc3c(c2)OCO3)c2ccccc2n1	5	53*	-6	·	92*
COc1ccccc1NC(=O)Nn1cnnc1	·	-8	0	6	-12
Cc1sc2ncnc(N3CCC(C)CC3)c2c1C	4	·	·	·	·
Cc1ccc(-c2cc(-c3cccs3)[nH]n2)c(O)c1	2	-7	14	·	25
SMILES	EphB4 antag	PostGolgi yeast	Ecoli WT expand	tolC growth inh	PostGolgi ctrl
CSc1nnc(-c2sc3cc(Cl)ccc3c2Cl)n1C	4	5	-2	15	20
Cc1nc(N2CCN(c3ccccc3)CC2)nc2c1C(=O)CCC2	6	11	-1	91*	22
CCOc1ccc(Nc2cc(=O)oc3ccccc23)cc1	12	-1	-5	·	48*
c1ccc(-c2ccccc2-c2nc(-c3ccncc3)no2)cc1	-10	17	9	24	56*
CN(C(=S)Nc1ccc(F)cc1)C1(c2ccccc2Cl)CCCCC1=O (centres undefined)	-4	9	-8	·	36*
CC1C(C(=O)Nc2ccccc2)CCCC1(C)C(=O)O (centres undefined)	1	-4	-19	·	3
Cc1cc(=S)[nH]c2c(C)cccc12	3	7	12	·	-1
c1ccc2c(-c3nc4ncccc4o3)cccc2c1	-6	7	6	-1	15
COc1ccccc1CC(=O)O/N=C(\N)Cc1cccc2ccccc12	1	-3	8	·	30*
CN1CCN(CC(=O)N2c3ccccc3C(C)(c3ccc(Cl)cc3)CC2(C)C)CC1 (centres undefined)	4	3	3	·	39*
COc1ccc(C(=O)N(Cc2ccco2)C(C(=O)NC2CCCC2)c2ccc(O)cc2)cc1OC (centres undefined)	-7	13	-5	-1	-5
C/C(=N/NC(N)=S)c1ccccc1[N+](=O)[O-]	-3	-1	3	·	4
Cc1nc(N2CCN(c3ccccc3)CC2)nc2c1C(=O)CC(C)C2 (centres undefined)	-1	0	1	46	37*
Cc1cc(C)c(NC(=O)CS(=O)CC(=O)NC2CCCc3ccccc32)c(C)c1 (centres undefined)	2	-1	-6	·	2
COc1ccccc1-c1c(C)nn2c(N3CCC4(CC3)OCCO4)cc(C)nc12	-9	4	2	22	98*
O=C(Cc1cccs1)Nc1nc2ccccc2s1	1	-3	0	-7	30*
O=C(NNC(=S)NC(=O)c1cccnc1)c1ccc(Cl)cc1	0	3	74*	·	-2
COC(=O)CCN(C(C)=O)c1ccc(N)cc1	1	-7	-8	-18	40*
O=C(N/N=C/C1CCCCC1)c1ccccn1	1	6	0	·	8
COc1ccc(Oc2cn[nH]c2-c2ccc(O)cc2O)cc1	-8	4	22	94*	8
COc1cccc(Nc2nc(N)nc(-c3oc4ccccc4c3C)n2)c1	12	26	3	·	77*
CC1(C)C(=O)OC(c2ccccc2)C2(CCCC2)C1=O (centres undefined)	2	-4	-1	·	16
O=c1c2c(nc3c(-c4cccc5ccccc45)c[nH]n13)CCC2	-11	-2	-2	65*	-1
COc1ccc(CCNc2nc(N3CCOCC3)nc(N3CCOCC3)n2)cc1OC	9	4	1	-3	20
Cc1noc(C)c1COC(=O)c1cc2c3ccccc3n(C)c2s1	-2	-7	-24	29	37*
SMILES	EphB4 antag	PostGolgi yeast	Ecoli WT expand	tolC growth inh	PostGolgi ctrl
Cc1cc(C(C)(C)C)oc1C(=O)N(CC(=O)NC1CCCC1)Cc1ccccc1	-5	32*	-3	·	53*
Cc1ccc2[nH]c3c(c2c1)CN(C(=O)CN1CCN(c2ccccc2F)CC1)CC3	0	3	4	21	13
Cc1ccc(CNC(=O)C2CCC(=O)N2CCc2ccccc2)cc1 (centres undefined)	1	3	6	·	10
O=C(NCCN1CCN(Cc2ccccc2)CC1)C1c2ccccc2C(=O)N2CCc3ccccc3C12 (centres undefined)	0	9	-1	-6	2
c1ccc(CCc2nn3c(Cc4ccccc4)nnc3s2)cc1	-4	-2	-1	15	19
COc1ccc(S(=O)(=O)N2CCCC2C(=O)Nc2ccc(C)cc2)cc1 (centres undefined)	6	-6	-3	6	4
CCCOc1ccccc1Cn1c(=O)oc2ccc(C)cc21	-4	-1	2	73*	22
